Measured values as given in ChEMBL document CHEMBL2390847, “Synthesis and biological evaluation of novel phosphatidylinositol 3-kinase inhibitors: Solubilized 4-substituted benzimidazole analogs of 2-(difluoromethyl)-1-[4,6-di(4-morpholinyl)-1,3,5-triazin-2-yl]-1H-benzimidazole (ZSTK474)” (Eur J Med Chem, 2013).

Legend:
[1] = Cytotoxicity against human NZOV9 cells expressing PI3K p110alpha Y1021C mutant assessed as growth inhibition after 5 days by [3H]-thymidine incorporation assay; type: functional, cell-based
Outline: (§1)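 NZB5 (medulloblastoma, wild-type p110α) and NZOV9 (ovarian endometrioid adenocarcinoma, Y1021C p110α) cells cultured with drug for 5 days; proliferation by [³H]-thymidine incorporation at end; IC50 as 50% inhibition versus controls, averaged over at least two determinations.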

[2] = Cytotoxicity against human NZB5 cells expressing wild type PI3K p110alpha assessed as growth inhibition after 5 days by [3H]-thymidine incorporation assay; type: functional, cell-based; outline: as §1
[3] = target: PI3-kinase p110-delta/p85-alpha (Homo sapiens, UniProt O00329); experiment: Inhibition of recombinant PI3K p110delta/p85alpha (unknown origin) using phosphotidylinositol as susbstrate after 1 hr by thin layer paper chromatographic analysis in presence of [gamma-33P]ATP; type: protein-complex assay
[4] = target: PI3K p110 beta/p85 alpha (Homo sapiens, UniProt P42338); experiment: Inhibition of recombinant PI3K p110beta/p85alpha (unknown origin) using phosphotidylinositol as susbstrate after 1 hr by thin layer paper chromatographic analysis in presence of [gamma-33P]ATP; type: protein-complex assay
[5] = target: PI3-kinase p110-alpha/p85-alpha (Homo sapiens, UniProt P42336); experiment: Inhibition of recombinant PI3K p110alpha/p85alpha (unknown origin) using phosphotidylinositol as susbstrate after 1 hr by thin layer paper chromatographic analysis in presence of [gamma-33P]ATP; type: protein-complex assay
[6] = Aqueous solubility of the compound in water by HPLC analysis; type: physicochemical
Outline: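 Solid mixed with water to make 2 mM, sonicated 15 min, centrifuged; supernatant diluted 2-fold, recentrifuged, analysed by C18 HPLC (acetonitrile/45 mM ammonium formate pH 3.5 gradient); peak area compared with DMSO standard.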

[7] = test system: Mus musculus; experiment: Toxicity in rag1-deficient mouse xenografted with human U87MG cells assessed as body weight loss at 15 mg/kg, ip qd after 14 days relative to control; type: organism-based, U-87MG ATCC; set-up: dose 15 mg/kg, route intraperitoneal; conditions: in vivo, 336 h
[8] = Antitumor activity against human U87MG cells xenografted in rag1-deficient mouse assessed as tumor growth inhibition at 15 mg/kg, ip qd measured after 7 days relative to control; conditions: U-87 MG, 168 h, read-out: TGI
[9] = test system: Mus musculus; experiment: Toxicity in rag1-deficient mouse xenografted with human U87MG cells assessed as body weight loss at 60 mg/kg, ip qd after 14 days relative to control; type: organism-based, U-87MG ATCC; set-up: dose 60 mg/kg, route intraperitoneal; conditions: in vivo, 336 h
[10] = Half life in C57 mouse at 10 mg/kg, ip; type: ADME, organism-based; set-up: dose 10 mg/kg, route intraperitoneal; conditions: in vivo
Outline: (§2)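 Male specific pathogen-free age-matched C57 mice; single 10 mg/kg i.p. dose in 10% EtOH; animals culled at multiple time points; blood by cardiac puncture into EDTA, plasma separated by centrifugation, protein precipitated in MeOH.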

[11] = target: T1, Phosphatidylinositol 4,5-bisphosphate 3-kinase catalytic subunit alpha isoform (Homo sapiens, UniProt P42336, H1047R); experiment: Inhibition of PI3K p110alpha H1047R mutant in human HCT116 cells assessed as inhibition of AKT/PKB phosphorylation at Thr308 incubated for 15 mins prior to insulin stimulation measured after 5 mins by immunoblot analysis; type: cell-based, HCT-116
[12] = target: T1, Phosphatidylinositol 4,5-bisphosphate 3-kinase catalytic subunit alpha isoform; experiment: Inhibition of PI3K p110alpha H1047R mutant in human HCT116 cells assessed as inhibition of AKT/PKB phosphorylation at Ser473 incubated for 15 mins prior to insulin stimulation measured after 5 mins by immunoblot analysis; type: cell-based, HCT-116
[13] = Cmax in C57 mouse at 10 mg/kg, ip; type: ADME, organism-based; set-up: dose 10 mg/kg, route intraperitoneal; conditions: in vivo; outline: as §2
[14] = Tmax in C57 mouse at 10 mg/kg, ip; type: ADME, organism-based; set-up: dose 10 mg/kg, route intraperitoneal; conditions: in vivo; outline: as §2
[15] = AUC (infinity) in C57 mouse at 10 mg/kg, ip; type: ADME, organism-based; set-up: dose 10 mg/kg, route intraperitoneal, time infinity; conditions: plasma; outline: as §2
[16] = test system: Mus musculus; experiment: Toxicity in rag1-deficient mouse xenografted with human U87MG cells assessed as mortality without preceding sings of toxicity at 60 mg/kg, ip qd after 14 days relative to control; type: organism-based, U-87MG ATCC; set-up: dose 60 mg/kg, route intraperitoneal; conditions: in vivo, 336 h
[17] = Antitumor activity against human U87MG cells xenografted in rag1-deficient mouse assessed as tumor growth inhibition at 60 mg/kg, ip qd measured after 7 days relative to control; conditions: U-87 MG, 168 h, read-out: TGI
[18] = test system: Mus musculus; experiment: Toxicity in rag1-deficient mouse xenografted with human U87MG cells assessed as body weight loss at 40 mg/kg, ip qd after 14 days relative to control; type: organism-based, U-87MG ATCC; set-up: dose 40 mg/kg, route intraperitoneal; conditions: in vivo, 336 h
[19] = test system: Mus musculus; experiment: Toxicity in rag1-deficient mouse xenografted with human U87MG cells assessed as mortality at 40 mg/kg, ip qd after 14 days relative to control; type: organism-based, U-87MG ATCC; set-up: dose 40 mg/kg, route intraperitoneal; conditions: in vivo, 336 h
Outline: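 Female specific-pathogen-free Rag1−/− mice given 5 × 10⁶ U87MG cells s.c. in PBS on the right flank. Dosing started 3–4 weeks later, once tumors averaged about 8 mm. Drug was given i.p. daily for 14 days at 10 mL/kg as free base, in 10% DMSO, 15% Cremophor EL, 15% EtOH and 60% saline. Bodyweight and tumor volume were recorded every 2–3 days.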

[20] = Antitumor activity against human U87MG cells xenografted in rag1-deficient mouse assessed as tumor growth inhibition at 40 mg/kg, ip qd measured after 7 days relative to control; conditions: U-87 MG, 168 h, read-out: TGI

PI3K p110 beta/p85 alpha, sequence (P27986 whole entry): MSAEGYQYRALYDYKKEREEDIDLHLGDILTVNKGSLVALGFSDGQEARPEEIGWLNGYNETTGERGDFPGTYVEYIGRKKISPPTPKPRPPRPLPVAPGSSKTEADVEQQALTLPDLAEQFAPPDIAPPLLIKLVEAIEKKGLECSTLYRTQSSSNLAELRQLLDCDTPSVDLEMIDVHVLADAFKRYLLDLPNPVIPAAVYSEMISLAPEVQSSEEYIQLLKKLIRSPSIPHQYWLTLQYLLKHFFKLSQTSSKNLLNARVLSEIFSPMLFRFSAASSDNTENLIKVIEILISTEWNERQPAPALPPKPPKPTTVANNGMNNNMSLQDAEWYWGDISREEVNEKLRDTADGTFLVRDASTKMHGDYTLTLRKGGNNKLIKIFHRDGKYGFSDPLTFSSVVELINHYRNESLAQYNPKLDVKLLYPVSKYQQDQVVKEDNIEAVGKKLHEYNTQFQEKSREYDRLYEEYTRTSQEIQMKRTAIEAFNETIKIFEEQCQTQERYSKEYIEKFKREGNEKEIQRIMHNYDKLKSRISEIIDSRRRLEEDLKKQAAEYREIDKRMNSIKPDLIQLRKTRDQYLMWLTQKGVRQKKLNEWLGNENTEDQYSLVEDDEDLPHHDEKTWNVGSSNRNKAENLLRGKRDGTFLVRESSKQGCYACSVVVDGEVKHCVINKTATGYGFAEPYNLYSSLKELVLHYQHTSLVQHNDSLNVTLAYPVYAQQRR
PI3K p110 beta/p85 alpha, sequence (P42338 whole entry): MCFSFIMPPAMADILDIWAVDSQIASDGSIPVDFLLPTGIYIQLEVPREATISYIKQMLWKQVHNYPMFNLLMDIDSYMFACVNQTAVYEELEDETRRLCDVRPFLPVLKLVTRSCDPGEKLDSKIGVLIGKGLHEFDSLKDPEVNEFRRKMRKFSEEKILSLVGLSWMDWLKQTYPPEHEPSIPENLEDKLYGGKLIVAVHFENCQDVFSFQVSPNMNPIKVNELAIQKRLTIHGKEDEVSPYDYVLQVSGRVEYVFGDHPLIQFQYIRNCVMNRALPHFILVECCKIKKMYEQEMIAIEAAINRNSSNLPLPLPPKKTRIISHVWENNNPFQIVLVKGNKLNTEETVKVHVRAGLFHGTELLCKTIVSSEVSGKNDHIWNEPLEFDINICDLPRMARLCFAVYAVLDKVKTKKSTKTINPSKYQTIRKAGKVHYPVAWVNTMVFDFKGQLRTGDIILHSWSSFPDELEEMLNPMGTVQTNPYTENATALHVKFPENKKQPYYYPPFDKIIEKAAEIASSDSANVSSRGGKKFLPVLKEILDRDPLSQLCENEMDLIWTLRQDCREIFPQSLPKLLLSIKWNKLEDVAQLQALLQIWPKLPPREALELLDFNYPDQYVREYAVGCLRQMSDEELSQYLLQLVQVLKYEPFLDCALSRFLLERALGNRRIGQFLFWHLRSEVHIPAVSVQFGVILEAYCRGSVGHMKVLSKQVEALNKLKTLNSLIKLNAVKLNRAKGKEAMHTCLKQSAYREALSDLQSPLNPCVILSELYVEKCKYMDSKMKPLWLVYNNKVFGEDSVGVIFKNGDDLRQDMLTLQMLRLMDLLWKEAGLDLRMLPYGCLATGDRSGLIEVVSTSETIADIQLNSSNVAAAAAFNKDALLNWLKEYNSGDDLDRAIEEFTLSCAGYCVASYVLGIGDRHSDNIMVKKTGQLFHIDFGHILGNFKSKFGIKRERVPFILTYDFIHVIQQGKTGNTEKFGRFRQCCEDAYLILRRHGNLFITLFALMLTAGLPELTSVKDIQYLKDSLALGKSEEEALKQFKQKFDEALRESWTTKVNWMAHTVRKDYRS
PI3-kinase p110-delta/p85-alpha, sequence (P27986 whole entry): as the sequence (P27986 whole entry) above
PI3-kinase p110-delta/p85-alpha, sequence (O00329 whole entry): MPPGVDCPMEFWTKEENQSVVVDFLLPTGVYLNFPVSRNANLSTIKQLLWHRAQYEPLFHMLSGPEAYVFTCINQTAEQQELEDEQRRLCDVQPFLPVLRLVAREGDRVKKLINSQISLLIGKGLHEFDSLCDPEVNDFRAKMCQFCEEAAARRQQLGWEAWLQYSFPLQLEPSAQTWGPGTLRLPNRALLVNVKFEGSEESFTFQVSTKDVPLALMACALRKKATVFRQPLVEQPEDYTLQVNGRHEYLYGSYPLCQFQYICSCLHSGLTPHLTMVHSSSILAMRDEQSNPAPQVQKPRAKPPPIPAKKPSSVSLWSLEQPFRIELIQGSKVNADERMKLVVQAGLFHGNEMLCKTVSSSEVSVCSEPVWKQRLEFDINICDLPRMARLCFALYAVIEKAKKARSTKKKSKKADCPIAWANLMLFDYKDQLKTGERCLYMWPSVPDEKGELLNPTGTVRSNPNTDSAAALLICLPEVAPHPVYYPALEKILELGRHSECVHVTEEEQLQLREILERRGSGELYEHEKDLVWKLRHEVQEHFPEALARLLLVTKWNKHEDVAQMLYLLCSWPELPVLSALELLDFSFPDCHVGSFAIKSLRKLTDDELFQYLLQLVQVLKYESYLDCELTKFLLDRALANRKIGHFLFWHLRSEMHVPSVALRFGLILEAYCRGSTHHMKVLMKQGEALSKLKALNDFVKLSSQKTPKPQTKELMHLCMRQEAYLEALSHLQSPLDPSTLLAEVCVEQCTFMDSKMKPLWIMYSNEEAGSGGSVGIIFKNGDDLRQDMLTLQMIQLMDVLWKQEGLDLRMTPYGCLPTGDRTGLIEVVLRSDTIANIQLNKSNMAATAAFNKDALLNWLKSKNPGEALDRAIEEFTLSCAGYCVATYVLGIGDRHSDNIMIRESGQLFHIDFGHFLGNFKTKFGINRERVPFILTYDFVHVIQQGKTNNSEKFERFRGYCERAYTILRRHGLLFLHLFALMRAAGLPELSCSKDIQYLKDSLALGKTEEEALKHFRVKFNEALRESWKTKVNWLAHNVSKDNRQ
PI3-kinase p110-alpha/p85-alpha, sequence (P27986 whole entry): as the sequence (P27986 whole entry) above
PI3-kinase p110-alpha/p85-alpha, sequence (P42336 whole entry): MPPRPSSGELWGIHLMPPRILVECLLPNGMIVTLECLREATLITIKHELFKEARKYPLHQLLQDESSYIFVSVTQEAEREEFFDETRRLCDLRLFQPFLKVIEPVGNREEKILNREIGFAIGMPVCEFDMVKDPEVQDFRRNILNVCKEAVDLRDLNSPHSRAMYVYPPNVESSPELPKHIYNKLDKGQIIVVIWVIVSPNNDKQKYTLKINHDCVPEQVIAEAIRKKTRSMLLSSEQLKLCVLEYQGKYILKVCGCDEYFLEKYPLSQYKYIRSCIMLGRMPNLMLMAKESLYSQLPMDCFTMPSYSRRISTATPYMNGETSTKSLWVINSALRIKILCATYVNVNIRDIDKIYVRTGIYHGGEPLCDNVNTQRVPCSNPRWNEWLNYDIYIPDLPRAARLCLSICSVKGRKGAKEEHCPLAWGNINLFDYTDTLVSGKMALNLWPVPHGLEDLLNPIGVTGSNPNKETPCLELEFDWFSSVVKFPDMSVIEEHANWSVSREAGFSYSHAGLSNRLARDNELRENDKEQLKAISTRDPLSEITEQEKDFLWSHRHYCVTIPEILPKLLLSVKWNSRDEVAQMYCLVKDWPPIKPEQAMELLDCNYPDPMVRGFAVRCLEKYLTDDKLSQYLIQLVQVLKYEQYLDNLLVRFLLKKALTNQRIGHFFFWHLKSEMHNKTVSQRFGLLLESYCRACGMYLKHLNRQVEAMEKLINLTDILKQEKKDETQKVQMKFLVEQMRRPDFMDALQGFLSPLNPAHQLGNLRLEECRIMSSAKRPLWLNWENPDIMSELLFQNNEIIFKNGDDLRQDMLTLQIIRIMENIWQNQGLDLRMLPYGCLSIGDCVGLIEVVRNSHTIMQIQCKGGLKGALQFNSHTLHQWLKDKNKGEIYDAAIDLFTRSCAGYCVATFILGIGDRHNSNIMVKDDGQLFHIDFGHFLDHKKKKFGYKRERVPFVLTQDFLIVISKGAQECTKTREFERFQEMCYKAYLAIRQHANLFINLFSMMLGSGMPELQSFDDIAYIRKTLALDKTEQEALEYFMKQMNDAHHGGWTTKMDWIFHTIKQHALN
T1 sequence (P42336 whole entry H1047R, canonical isoform): as the sequence (P42336 whole entry) above, with H1047R counted along it

| IC50 [3] | IC50 [4] | IC50 [5] | SMILES | IC50 [1] | IC50 [2] | also measured |
| --- | --- | --- | --- | --- | --- | --- |
| 52 nM | 740 nM | 119 nM | NCC(=O)Nc1cccc2c1nc(C(F)F)n2-c1nc(N2CCOCC2)nc(N2CCOCC2)n1 | 60 nM | 140 nM |  |
|  |  |  | CN(C)CCCOc1cccc2c1nc(C(F)F)n2-c1nc(N2CCOCC2)nc(N2CCOCC2)n1.Cl |  |  | solubility [6]: 25 mg/mL |
| 5.5 nM | 53 nM | 41 nM | OC(COc1cccc2c1nc(C(F)F)n2-c1nc(N2CCOCC2)nc(N2CCOCC2)n1)CN1CCOCC1 (stereo not given) | 25 nM | 54 nM |  |
| 112 nM | 1260 nM | 486 nM | CN(C)CCC(=O)Nc1cccc2c1nc(C(F)F)n2-c1nc(N2CCOCC2)nc(N2CCOCC2)n1 | 140 nM | 290 nM |  |
|  |  |  | Cn1c(=O)n(-c2ccc(C(C)(C)C#N)cc2)c2c3cc(-c4cnc5ccccc5c4)ccc3ncc21 [DACTOLISIB] |  |  | Activity [7]: 5%; inhibition in vivo at 15 mg/kg [8]: 60.3% |
| 2.6 nM | 16 nM | 5.3 nM | OCCOc1cccc2c1nc(C(F)F)n2-c1nc(N2CCOCC2)nc(N2CCOCC2)n1 | 60 nM | 60 nM |  |
| 15 nM | 73 nM | 174 nM | CN(C)CCNc1cccc2c1nc(C(F)F)n2-c1nc(N2CCOCC2)nc(N2CCOCC2)n1 | 110 nM | 200 nM |  |
| 99 nM | 1040 nM | 379 nM | CN(C)CC(=O)Nc1cccc2c1nc(C(F)F)n2-c1nc(N2CCOCC2)nc(N2CCOCC2)n1 | 50 nM | 50 nM |  |
| 13 nM | 30 nM | 33 nM | CN(C)CC(O)COc1cccc2c1nc(C(F)F)n2-c1nc(N2CCOCC2)nc(N2CCOCC2)n1 (stereo not given) | 110 nM | 330 nM |  |
| 28 nM | 75 nM | 28 nM | NCCCOc1cccc2c1nc(C(F)F)n2-c1nc(N2CCOCC2)nc(N2CCOCC2)n1 | 9 nM | 32 nM |  |
| 19 nM | 105 nM | 35 nM | CN(C)CCOc1cccc2c1nc(C(F)F)n2-c1nc(N2CCOCC2)nc(N2CCOCC2)n1 | 150 nM | 450 nM |  |
| 39 nM | 274 nM | 52 nM | O=C(O)COc1cccc2c1nc(C(F)F)n2-c1nc(N2CCOCC2)nc(N2CCOCC2)n1 | 3400 nM | 8500 nM |  |
| 53 nM | 150 nM | 130 nM | FC(F)c1nc2c(OCCN3CCOCC3)cccc2n1-c1nc(N2CCOCC2)nc(N2CCOCC2)n1 | 71 nM | 105 nM |  |
| 210 nM | 3010 nM | 855 nM | NCCC(=O)Nc1cccc2c1nc(C(F)F)n2-c1nc(N2CCOCC2)nc(N2CCOCC2)n1 | 120 nM | 440 nM |  |
| 4.7 nM | 24 nM | 12 nM | OCC(O)COc1cccc2c1nc(C(F)F)n2-c1nc(N2CCOCC2)nc(N2CCOCC2)n1 (stereo not given) | 25 nM | 26 nM |  |
|  |  |  | FC(F)c1nc2ccccc2n1-c1nc(N2CCOCC2)nc(N2CCOCC2)n1 [ZSTK-474] |  |  | Activity [18]: 19%; Activity [19]: Toxic; inhibition in vivo at 40 mg/kg [20]: 67.6% |
| 20 nM | 130 nM | 17 nM | NCCOc1cccc2c1nc(C(F)F)n2-c1nc(N2CCOCC2)nc(N2CCOCC2)n1 | 22 nM | 52 nM |  |
| 18 nM | 76 nM | 29 nM | FC(F)c1nc2c(OCCCN3CCOCC3)cccc2n1-c1nc(N2CCOCC2)nc(N2CCOCC2)n1 | 30 nM | 60 nM |  |
| 22 nM | 170 nM | 10 nM | OCCCOc1cccc2c1nc(C(F)F)n2-c1nc(N2CCOCC2)nc(N2CCOCC2)n1 | 18 nM | 71 nM |  |

| SMILES | IC50 [3] | IC50 [4] | IC50 [5] | IC50 [1] | IC50 [2] | also measured |
| --- | --- | --- | --- | --- | --- | --- |
| CN(C)CCCOc1cccc2c1nc(C(F)F)n2-c1nc(N2CCOCC2)nc(N2CCOCC2)n1 | 4.5 nM | 7.3 nM | 11 nM | 40 nM | 170 nM | Activity [9]: 5%; half-life [10]: 93.6 min; IC50 [11]: 74 nM; IC50 [12]: 36 nM; Cmax [13]: 1940 nM; Tmax [14]: 15 min; AUC(0-inf) [15]: 2.59 µM·h; Activity [16]: Toxic; inhibition in vivo at 60 mg/kg [17]: 56.3% |
